Reference: article PMC7572827 (Clinical cancer research : an official journal of the …, 2020)
Several values for one entry are separate records, joined by “and”; a condition that tells them apart may be missing. Equal entries are not always repeated. Entries after “also recorded” stand apart in the source; their conditions may differ. Where two headings read alike, the source gives them in different places. Each block holds one compound with its values, some of them ahead of it.

Key:
[1] = test system: mCRPC; details: SWITCH phase 2 crossover study; cited from earlier work
[2] = Plasma pharmacokinetics by LC/MS/MS; details: steady-state, by ZEN-3694 dose level
[3] = Phase 1b/2a safety: treatment-related adverse events; assay type: in vivo, human
Outline: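 Open-label, multicenter phase 1b/2 trial in progressive mCRPC patients resistant to abiraterone and/or enzalutamide. Test compound was given orally once daily, starting at 36 mg, with 3+3 escalation up to 144 mg daily. Expansion cohorts received 48 or 96 mg daily. All patients took enzalutamide 160 mg daily, with a 14-day enzalutamide lead-in if not already on it. Cycles were 28 days. Adverse events were graded by CTC v4.0, with assessments weekly in cycles 1–2, every 2 weeks in cycle 3, then every 4 weeks.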

[4] = test system: BET inhibitor target genes MYC, IL-8, CCR1, GPR183, IL1RN; assay: Whole blood RNA expression of BET inhibitor target genes; assay type: in vivo, human
Outline: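 mCRPC patients received the oral test compound once daily plus enzalutamide 160 mg daily. Whole blood RNA was sampled pre-dose and 2, 4, 6 and 24 h after the cycle 1 day 1 dose. Panel: MYC, IL-8, CCR1, GPR183, HEXIM1, IL1RN. Expression change was correlated with parent plus active metabolite exposure: AUC0–2 for MYC and GPR183, AUC0–4 for CCR1, IL1RN and IL-8. Exposure was measured by plasma LC/MS/MS.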

[5] = test system: metastatic castration-resistant prostate cancer (mCRPC); assay type: in vivo, human
[6] = test system: MYC and AR-signaling; assay: RNA-seq gene set enrichment analysis of paired metastatic tumor biopsies; assay type: in vivo, human; details: four patients, with enzalutamide, median eight weeks of treatment

Impact of ZEN-3694 on concentration [2]: no significant impact
Compound: CNC(=O)c1ccc(N2C(=S)N(c3ccc(C#N)c(C(F)(F)F)c3)C(=O)C2(C)C)cc1F [enzalutamide]
Median PFS, second line [1]: 3.5 months

Compound: C[C@]12CC[C@H](O)CC1=CC[C@@H]1[C@@H]2CC[C@]2(C)C(c3cccnc3)=CC[C@@H]12 [abiraterone]
Median PFS, second line [1]: 1.7 months

Compound: CNc1nc2ncc(-c3c(C)noc3C)cc2n1Cc1ccccc1 [ZEN-3694]
Treatment-related AE all grades, patients: Fatigue ([3]; 36mg QD n=4): 1
Treatment-related AE all grades, patients: Visual symptoms ([3]; 36mg QD n=4): 3
Treatment-related AE all grades, patients: Weight loss & Abnormal WL ([3]; 36mg QD n=4): 1
Treatment-related AE all grades, patients: Constipation ([3]; 48 mg QD n=21): 1
Treatment-related AE all grades, patients: Decreased Appetite ([3]; 48 mg QD n=21): 2
Treatment-related AE all grades, patients: Dysgeusia ([3]; 48 mg QD n=21): 2
Treatment-related AE all grades, patients: Dyspepsia ([3]; 48 mg QD n=21): 1
Treatment-related AE all grades, patients: Fatigue ([3]; 48 mg QD n=21): 8
Treatment-related AE all grades, patients: Nausea ([3]; 48 mg QD n=21): 7
Treatment-related AE all grades, patients: Photopsia ([3]; 48 mg QD n=21): 1
Treatment-related AE all grades, patients: Photosensitivity ([3]; 48 mg QD n=21): 2
Treatment-related AE all grades, patients: Rash maculopapular ([3]; 48 mg QD n=21): 3
Treatment-related AE all grades, patients: Thrombocytopenia ([3]; 48 mg QD n=21): 1
Treatment-related AE all grades, patients: Visual symptoms ([3]; 48 mg QD n=21): 12
Treatment-related AE all grades, patients: Vomiting ([3]; 48 mg QD n=21): 1
Treatment-related AE all grades, patients: Decreased Appetite ([3]; 72mg QD n=6): 1
Treatment-related AE all grades, patients: Diarrhea ([3]; 72mg QD n=6): 1
Treatment-related AE all grades, patients: Dizziness ([3]; 72mg QD n=6): 1
Treatment-related AE all grades, patients: Dysgeusia ([3]; 72mg QD n=6): 0
Treatment-related AE all grades, patients: Fatigue ([3]; 72mg QD n=6): 2
Treatment-related AE all grades, patients: Nausea ([3]; 72mg QD n=6): 3
Treatment-related AE all grades, patients: Taste disorder ([3]; 72mg QD n=6): 1
Treatment-related AE all grades, patients: Thrombocytopenia ([3]; 72mg QD n=6): 2
Treatment-related AE all grades, patients: Visual symptoms ([3]; 72mg QD n=6): 6
Treatment-related AE all grades, patients: Weight loss & Abnormal WL ([3]; 72mg QD n=6): 1
Treatment-related AE all grades, patients: Blood creatinine Increased ([3]; 96mg QD n=31): 3
Treatment-related AE all grades, patients: Constipation ([3]; 96mg QD n=31): 3
Treatment-related AE all grades, patients: Decreased Appetite ([3]; 96mg QD n=31): 10
Treatment-related AE all grades, patients: Diarrhea ([3]; 96mg QD n=31): 5
Treatment-related AE all grades, patients: Dizziness ([3]; 96mg QD n=31): 3
Treatment-related AE all grades, patients: Dysgeusia ([3]; 96mg QD n=31): 10
Treatment-related AE all grades, patients: Dyspepsia ([3]; 96mg QD n=31): 2
Treatment-related AE all grades, patients: Fatigue ([3]; 96mg QD n=31): 13
Treatment-related AE all grades, patients: Nasal congestion ([3]; 96mg QD n=31): 3
Treatment-related AE all grades, patients: Nausea ([3]; 96mg QD n=31): 17
Treatment-related AE all grades, patients: Photopsia ([3]; 96mg QD n=31): 3
Treatment-related AE all grades, patients: Photosensitivity ([3]; 96mg QD n=31): 3
Treatment-related AE all grades, patients: Rash ([3]; 96mg QD n=31): 3
Treatment-related AE all grades, patients: Rash maculopapular ([3]; 96mg QD n=31): 1
Treatment-related AE all grades, patients: Taste disorder ([3]; 96mg QD n=31): 3
Treatment-related AE all grades, patients: Thrombocytopenia ([3]; 96mg QD n=31): 6
Treatment-related AE all grades, patients: Vision blurred ([3]; 96mg QD n=31): 2
Treatment-related AE all grades, patients: Visual symptoms ([3]; 96mg QD n=31): 17
Treatment-related AE all grades, patients: Vomiting ([3]; 96mg QD n=31): 3
Treatment-related AE all grades, patients: Weight loss & Abnormal WL ([3]; 96mg QD n=31): 3
Dose-limiting toxicity ([3]; 96 mg/day dose level, Grade 3 nausea, cycle 1): One patient
Treatment-related AE all grades, patients: Decreased Appetite ([3]; 120mg QD N=4): 3
Treatment-related AE all grades, patients: Dysgeusia ([3]; 120mg QD N=4): 1
Treatment-related AE all grades, patients: Fatigue ([3]; 120mg QD N=4): 3
Treatment-related AE all grades, patients: Nausea ([3]; 120mg QD N=4): 3
Treatment-related AE all grades, patients: Vision blurred ([3]; 120mg QD N=4): 1
Treatment-related AE all grades, patients: Visual symptoms ([3]; 120mg QD N=4): 4
Treatment-related AE all grades, patients: Vomiting ([3]; 120mg QD N=4): 1
Treatment-related AE all grades, patients: Weight loss & Abnormal WL ([3]; 120mg QD N=4): 1
Patients requiring dose reduction and/or discontinuation ([3]; 120 mg/day): 75%
Treatment-related AE all grades, patients: Decreased Appetite ([3]; 144mg QD N=3): 2
Treatment-related AE all grades, patients: Dysgeusia ([3]; 144mg QD N=3): 3
Treatment-related AE all grades, patients: Fatigue ([3]; 144mg QD N=3): 1
Treatment-related AE all grades, patients: Nausea ([3]; 144mg QD N=3): 2
Treatment-related AE all grades, patients: Rash maculopapular ([3]; 144mg QD N=3): 1
Treatment-related AE all grades, patients: Thrombocytopenia ([3]; 144mg QD N=3): 1
Treatment-related AE all grades, patients: Visual symptoms ([3]; 144mg QD N=3): 2
Treatment-related AE all grades, patients: Weight loss & Abnormal WL ([3]; 144mg QD N=3): 2
Patients requiring dose reduction and/or discontinuation ([3]; 144 mg/day): 100%
Treatment-related AE all grades, patients: Blood creatinine Increased ([3]; 6Dmg QD n=6): 2
Treatment-related AE all grades, patients: Decreased Appetite ([3]; 6Dmg QD n=6): 2
Treatment-related AE all grades, patients: Dysgeusia ([3]; 6Dmg QD n=6): 0
Treatment-related AE all grades, patients: Fatigue ([3]; 6Dmg QD n=6): 1
Treatment-related AE all grades, patients: Nausea ([3]; 6Dmg QD n=6): 2
Treatment-related AE all grades, patients: Taste disorder ([3]; 6Dmg QD n=6): 1
Treatment-related AE all grades, patients: Thrombocytopenia ([3]; 6Dmg QD n=6): 1
Treatment-related AE all grades, patients: Visual symptoms ([3]; 6Dmg QD n=6): 4
Treatment-related AE all grades, patients: Blood creatinine Increased ([3]; TOTAL n=75): 5 (6.7) n (%)
Treatment-related AE all grades, patients: Constipation ([3]; TOTAL n=75): 4 (5.3) n (%)
Treatment-related AE all grades, patients: Decreased Appetite ([3]; TOTAL n=75): 20 (26.7) n (%)
Treatment-related AE all grades, patients: Diarrhea ([3]; TOTAL n=75): 6(8) n (%)
Treatment-related AE all grades, patients: Dizziness ([3]; TOTAL n=75): 4 (5.3) n (%)
Treatment-related AE all grades, patients: Dysgeusia ([3]; TOTAL n=75): 16 (21.3) n (%)
Treatment-related AE all grades, patients: Dyspepsia ([3]; TOTAL n=75): 3(4) n (%)
Treatment-related AE all grades, patients: Fatigue ([3]; TOTAL n=75): 29 (38.7) n (%)
Treatment-related AE all grades, patients: Nasal congestion ([3]; TOTAL n=75): 3(4) n (%)
Treatment-related AE all grades, patients: Nausea ([3]; TOTAL n=75): 34 (45.3) n (%)
Treatment-related AE all grades, patients: Photopsia ([3]; TOTAL n=75): 4 (5.3) n (%)
Treatment-related AE all grades, patients: Photosensitivity ([3]; TOTAL n=75): 5 (6.7) n (%)
Treatment-related AE all grades, patients: Rash ([3]; TOTAL n=75): 3(4) n (%)
Treatment-related AE all grades, patients: Rash maculopapular ([3]; TOTAL n=75): 5 (6.7) n (%)
Treatment-related AE all grades, patients: Taste disorder ([3]; TOTAL n=75): 5 (6.7) n (%)
Treatment-related AE all grades, patients: Thrombocytopenia ([3]; TOTAL n=75): 11 (14.7) n (%)
Treatment-related AE all grades, patients: Vision blurred ([3]; TOTAL n=75): 3(4) n (%)
Treatment-related AE all grades, patients: Visual symptoms ([3]; TOTAL n=75): 48 (64) n (%)
Treatment-related AE all grades, patients: Vomiting ([3]; TOTAL n=75): 5 (6.7) n (%)
Treatment-related AE all grades, patients: Weight loss & Abnormal WL ([3]; TOTAL n=75): 8(10.7) n (%)
Maximum tolerated dose ([3]; ZEN-3694 36 to 144 mg daily with enzalutamide 160 mg daily): without reaching an MTD; also recorded: not reached
Patients requiring dose reduction and/or treatment discontinuation due to adverse events ([3]; all dose levels, 24/75): 32%
Patients with Grade ≥ 3 treatment-related adverse event ([3]; all dose levels, n=75, with enzalutamide): 18.7%
Patients requiring dose reduction and/or discontinuation ([3]; doses from 36 mg – 96 mg/day): 10%−35%
Recommended phase 2 dose ([3]; in combination with enzalutamide): 96 mg/day
Grade ≥ 3 nausea ([3]; n=75, with enzalutamide): 4%
Patients discontinued for adverse event ([3]; nine patients): 12%
Mean difference in whole blood RNA expression of BETi targets ([4]; 4 hours post-ZEN-3694 dose, p ≤ 0.0001): up to 4 fold
Decrease in whole blood mRNA levels of BET inhibitor target genes MYC, IL-8, CCR1, GPR183, IL1RN ([4]; dose-dependent, post-C1D1 dose): 2–4 fold
Dose level at which decrease in BET inhibitor target gene expression plateaus ([4]; in vivo): ≥ 96 mg
Duration of decrease in whole blood mRNA levels of BET inhibitor target genes ([4]; in vivo): at least 8 hours
Patients remaining on treatment without progression at data cut-off ([5]; 7 patients): 9%
Patients on treatment greater than 24 months without progression ([5]; four patients): 5%
Median time to progression (TTP) ([5]; higher canonical AR transcriptional activity in baseline biopsy): 19 weeks
Composite median radiographic or clinical progression-free survival ([5]; overall cohort): 5.5 months
Median radiographic progression-free survival (rPFS) ([5]; overall cohort, with enzalutamide): 9.0 months and 9 months
Median rPFS ([5]; patients that had progressed on abiraterone): 7.8 months
Median rPFS ([5]; primary resistance to prior first-line AR targeted therapy, progression within 6 months, N = 12): 10.6 months
Composite median PFS ([5]; primary resistance, progression within 16 weeks, N = 5): 10.6 months
Composite median radiographic or clinical progression-free survival ([5]; prior progression on abiraterone): 5.5 months
Median rPFS ([5]; radiographic progression at study entry): 7.8 months
Median rPFS ([5]; serum PSA consistently rose beyond 12 weeks, N = 21): 7.2 months
Median rPFS ([5]; tumors with high AR activity): 4.3 months
Median rPFS ([5]; tumors with low AR score): 10.4 months
Median TTP ([5]; without aggressive variant clinical features, p = 0.24): 5.5 months
Gene set enrichment, on-treatment versus baseline tumor biopsies [6]: down-regulation of expression of MYC and AR-signaling
